Measurements from ChEMBL document CHEMBL1806428, “Design and synthesis of spiro derivatives of parthenin as novel anti-cancer agents” (Eur J Med Chem, 2011).
Where “and” joins values, the source holds several entries; their conditions need not be identical. Equal entries are not always repeated.

Experiments:
[1] = Partition coefficient, log P of the compound; assay type: physicochemical; settings: octanol/water
PC-3 = assay: Cytotoxicity against human PC3 cells assessed as cell growth after 48 hrs by sulforhodamine B assay; assay type: functional, cell-based
Outline: (§1)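 Log-phase cells seeded at 10^4/well and allowed to attach for 24 h at 37 °C, 5% CO2. Exposed for 48 h to 0.1–100 (1:10 serial dilutions), four replicate wells per condition. Fixed with cold 50% TCA for 1 h at 4 °C, stained with sulforhodamine B, dye dissolved in Tris, OD read at 540 nm. Blank-subtracted growth expressed relative to untreated cells (100%); IC50 reported.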

DU-145 = assay: Cytotoxicity against human DU145 cells assessed as cell growth after 48 hrs by sulforhodamine B assay; assay type: functional, cell-based; outline: as §1
SW-620 = assay: Cytotoxicity against human SW620 cells assessed as cell growth after 48 hrs by sulforhodamine B assay; assay type: functional, cell-based; outline: as §1

Structure (SMILES)	logP [1]	IC50 (PC-3; Homo sapiens, PC-3, 48 h)	IC50 (PC-3; pc-3)	IC50 (DU-145; Homo sapiens, DU-145, 48 h)	IC50 (DU-145; du-145)	IC50 (SW-620; Homo sapiens, SW-620, 48 h)	IC50 (SW-620; sw-620)
C[C@H]1CC[C@@H]2[C@@H](OC(=O)[C@]23CC(c2ccccc2F)N(c2ccccc2)O3)[C@]2(C)C(=O)C=C[C@@]12O (mixture of isomers)	3.35	–	–	–	–	–	–
C[C@H]1CC[C@@H]2[C@@H](OC(=O)[C@]23CC(c2cccc(F)c2)N(c2ccccc2)O3)[C@]2(C)C(=O)C=C[C@@]12O (mixture of isomers)	3.35	–	–	–	–	–	–
C[C@H]1CC[C@@H]2[C@@H](OC(=O)[C@]23CC(c2cccc(Cl)c2)N(c2ccccc2)O3)[C@]2(C)C(=O)C=C[C@@]12O (stereo partly drawn)	–	8.2 µM	12 µM	7.4 µM	6 µM	6.1 µM	10.5 µM
C[C@H]1CC[C@@H]2[C@@H](OC(=O)[C@]23CC(c2ccc(Br)cc2)N(c2ccccc2)O3)[C@]2(C)C(=O)C=C[C@@]12O (stereo partly drawn)	–	–	5.8 µM and 2.3 µM	5.3 µM	4.2 µM	6.7 µM	8.1 µM
Cc1ccc(C2C[C@@]3(ON2c2ccccc2)C(=O)O[C@@H]2[C@H]3CC[C@H](C)[C@]3(O)C=CC(=O)[C@@]23C)cc1 (mixture of isomers)	3.64	–	–	–	–	–	–
C[C@H]1CC[C@@H]2[C@@H](OC(=O)[C@]23CC(c2ccc(Cl)cc2)N(c2ccccc2)O3)[C@]2(C)C(=O)C=C[C@@]12O (stereo partly drawn)	–	7.8 µM	12 µM	7 µM	6 µM	7.5 µM	5.1 µM
C[C@H]1CC[C@@H]2[C@@H](OC(=O)[C@]23CC(c2c(Cl)cccc2Cl)N(c2ccccc2)O3)[C@]2(C)C(=O)C=C[C@@]12O (stereo partly drawn)	–	2.4 µM	4.2 µM	9 µM	6.3 µM	3 µM	5 µM
C[C@H]1CC[C@@H]2[C@@H](OC(=O)[C@]23CC(c2ccc(F)cc2)N(c2ccccc2)O3)[C@]2(C)C(=O)C=C[C@@]12O (mixture of isomers)	3.35	–	–	–	–	–	–
COc1cccc(C2C[C@@]3(ON2c2ccccc2)C(=O)O[C@@H]2[C@H]3CC[C@H](C)[C@]3(O)C=CC(=O)[C@@]23C)c1 (mixture of isomers)	3.25	–	–	–	–	–	–
COc1ccc(C2C[C@@]3(ON2c2ccccc2)C(=O)O[C@@H]2[C@H]3CC[C@H](C)[C@]3(O)C=CC(=O)[C@@]23C)cc1Br (mixture of isomers)	3.98	–	–	–	–	–	–
C[C@H]1CC[C@@H]2[C@@H](OC(=O)[C@]23CC(c2ccc([N+](=O)[O-])cc2)N(c2ccccc2)O3)[C@]2(C)C(=O)C=C[C@@]12O (stereo partly drawn)	–	8.4 µM	9.3 µM	5.6 µM	6 µM	5.7 µM	5.1 µM
COc1ccc(C2C[C@@]3(ON2c2ccccc2)C(=O)O[C@@H]2[C@H]3CC[C@H](C)[C@]3(O)C=CC(=O)[C@@]23C)cc1Br (stereo partly drawn)	–	5.7 µM	8.1 µM	6.3 µM	5.4 µM	6.8 µM	9 µM
C[C@H]1CC[C@@H]2[C@@H](OC(=O)[C@]23CC(c2ccc(F)cc2)N(c2ccccc2)O3)[C@]2(C)C(=O)C=C[C@@]12O (stereo partly drawn)	–	–	5.7 µM and 12 µM	6.4 µM	5 µM	7.3 µM	6 µM
C[C@H]1CC[C@@H]2[C@@H](OC(=O)[C@]23CC(c2ccccc2)N(c2ccccc2)O3)[C@]2(C)C(=O)C=C[C@@]12O (stereo partly drawn)	–	5.7 µM	9 µM	5.6 µM	6.5 µM	5.3 µM	6 µM
COc1ccc(C2C[C@@]3(ON2c2ccccc2)C(=O)O[C@@H]2[C@H]3CC[C@H](C)[C@]3(O)C=CC(=O)[C@@]23C)cc1 (stereo partly drawn)	–	5.7 µM	6 µM	6.4 µM	7.1 µM	7.3 µM	4.2 µM
